According to ChEMBL document CHEMBL3352401, “Synthesis and antiviral activity of new phenylimidazopyridines and N-benzylidenequinolinamines derived by molecular simplification of phenylimidazo[4,5-g]quinolines” (Eur J Med Chem, 2014):

Tests used:
[1] = Half life in pH 7.4 buffered solution; format: physicochemical
How it was run: (§1)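 Compound kept at 37 °C in pH 7.4 phosphate buffer (chemical) or plasma (enzymatic), sampled hourly. Plasma aliquots extracted with acetonitrile (1:2) and centrifuged 1000 g for 10 min. Supernatant or buffer analysed by reversed-phase HPLC, methanol/water 80:20, detection at 250 nm. Pseudo-first-order t½ taken from the slope of log remaining compound versus time.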

[2] = Half life in plasma (unknown origin); format: ADME, cell-free; conditions: unidentified; how it was run: as §1
[3] = Antiviral activity against Bovine viral diarrhea virus 1-NADL ATCC VR-534 infected in MDBK cells assessed as protection from virus-induced cytopathogenicity after 3 to 4 days by MTT method; format: functional, cell-based; conditions: Bovine viral diarrhea virus isolates and strains, ATCC VR-534, MDBK
How it was run: (§2)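 Confluent monolayers grown overnight (BHK-21 at 5×10⁴ cells/well for YFV and Reo-1; MDBK at 3×10⁴ cells/well for BVDV). Infection at m.o.i. 0.01 for 2 h in maintenance MEM-Earle with 0.5% inactivated FBS, then serial compound dilutions added. Viability read by MTT after 3–4 days at 37 °C. EC50 taken from linear regression against untreated controls.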

[4] = Cytotoxicity against mock-infected bovine MDBK cells assessed as reduction in proliferation after 72 hrs by MTT method; format: cell-based, Bos taurus; conditions: cattle
How it was run: (§3)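 MDBK and BHK cells seeded at 6 × 10⁵ and 1 × 10⁶ cells/mL respectively. Medium was MEM-Earle with L-glutamine, 1 mM pyruvate and kanamycin, plus 10% horse serum (MDBK) or 10% FBS (BHK). Cells exposed to serial compound dilutions at 37 °C, 5% CO₂; MTT viability read at 72 h. CC50 by linear regression versus untreated controls.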

[5] = Cytotoxicity against mock-infected human MT4 cells assessed as reduction in proliferation after 96 hrs by MTT method; format: cell-based
How it was run: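 Exponentially growing MT-4 cells seeded at 1 × 10⁵ cells/mL in RPMI-1640 with 10% FBS, penicillin and streptomycin. Held 96 h at 37 °C, 5% CO₂ with or without serial compound dilutions; viability by MTT. Compounds dissolved in DMSO at 100 mM stock, then diluted in medium. CC50 by linear regression.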

[6] = Cytotoxicity against mock-infected hamster BHK21 cells assessed as reduction in proliferation after 72 hrs by MTT method; format: cell-based, Mesocricetus auratus, BHK-21; how it was run: as §3
Yellow fever virus = assay: Antiviral activity against Yellow fever virus 17D Stamaril Pasteur J07B01 infected in BHK21 cells assessed as protection from virus-induced cytopathogenicity after 3 to 4 days by MTT method; format: functional, cell-based; conditions: Stamaril Pasteur J07B01, BHK-21; how it was run: as §2
[7] = Antiviral activity against Simian virus 12 3651 (ATCC VR- 214) infected in BHK21 cells assessed as protection from virus-induced cytopathogenicity after 3 to 4 days by MTT method; format: functional, cell-based; conditions: BHK-21; how it was run: as §2
[8] = Cytotoxicity against mock-infected African green monkey Vero 76 cells assessed as reduction in proliferation after 48 to 96 hrs by MTT method; format: cell-based; conditions: chlorocebus sabaeus, Vero 76 cells (mock-infected)
How it was run: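 Vero-76 cells seeded at 4 × 10⁵ cells/mL in D-MEM with L-glutamine, kanamycin and 10% FBS. Incubated at 37 °C, 5% CO₂, with or without serial dilutions of compound; viability read by MTT after 48–96 h. Run in parallel with antiviral assays. CC50 obtained by linear regression of % of untreated control.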

Coxsackievirus B5 = assay: Antiviral activity against Coxsackievirus B5 Faulkner (ATCC VR-185) infected in Vero 76 cells after 3 days by plaque reduction assays; format: functional, organism-based; conditions: Enterovirus B, Vero 76, 72 h
[9] = system: Human poliovirus 1 strain Sabin; assay: Antiviral activity against Poliovirus 1 strain Sabin ATCC VR-1562 infected in Vero 76 cells after 2 days by plaque reduction assays; format: functional, organism-based; conditions: Enterovirus C, ATCC VR-1562, Vero 76, 48 h
[10] = Antiviral activity against Human respiratory syncytial virus A2 ATCC VR-1540 infected in Vero 76 cells after 5 days by plaque reduction assays; format: functional, cell-based; conditions: ATCC VR-1540, Vero 76, 120 h
[11] = system: Vesicular stomatitis Indiana virus; assay: Antiviral activity against Vesicular stomatitis Indiana virus ATCC VR 158 infected in Vero 76 cells after 2 days by plaque reduction assays; format: functional, organism-based; conditions: ATCC VR 158, Vero 76, 48 h
[12] = Antiviral activity against Vaccinia virus Lister ATCC VR-1549 infected in Vero 76 cells after 3 days by plaque reduction assays; format: functional, cell-based; conditions: ATCC VR-1549, Vero 76, 72 h
Human alphaherpesvirus 1 = assay: Antiviral activity against Human herpesvirus 1 strain KOS ATCC VR- 1493 infected in Vero 76 cells after 3 days by plaque reduction assays; format: functional, organism-based; conditions: Human alphaherpesvirus 1, KOS ATCC VR1493, Vero 76, 72 h
[13] = Ratio of Cidofovir EC50 to compound EC50 for Vaccinia virus Lister ATCC VR-1549 infected in Vero 76 cells after 3 days by plaque reduction assays; format: functional
[14] = system: Human immunodeficiency virus 1; assay: Antiviral activity against HIV-13B infected in MT4 cells assessed as protection from virus-induced cytopathogenicity after 4 days by MTT method; format: functional, organism-based; conditions: Human immunodeficiency virus 1, 3B, MT4, 96 h
How it was run: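 HIV-1 IIIB, taken from persistently infected H9/IIIB supernatant. MT-4 cells (1×10⁴/well) in RPMI with serial compound dilutions, infected with 100 CCID50 (m.o.i. 0.01). Viability by MTT after 4 days at 37 °C. EC50 = 50% protection from cytopathogenicity, by linear regression against untreated controls. Compounds kept as 100 mM DMSO stocks, diluted in medium.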

For `N#Cc1ccc(-c2nc3cc(Br)cnc3[nH]2)cc1`, the half-life [1] was greater than 4 h, the half-life [2] was 2 h and the EC50 [3] was greater than 100 µM. For the same molecule, the CC50 at 72 h [4] was greater than 100 µM, the CC50 at 96 h [5] was 53 µM and the CC50 at 72 h [6] was greater than 100 µM. It also gave an EC50 (Yellow fever virus) greater than 100 µM, an EC50 [7] greater than 100 µM and a CC50 [8] of 73 µM. The EC50 (Coxsackievirus B5) was greater than 73 µM, the EC50 [9] was greater than 73 µM and the EC50 [10] was greater than 73 µM. The EC50 [11] was greater than 73 µM, the EC50 [12] was 2 µM and the EC50 (Human alphaherpesvirus 1) was 15 µM. The “Ratio EC50” value [13] was 10.

Work on `Nc1c(/N=C/c2ccc(C(F)(F)F)c([N+](=O)[O-])c2)cc2cccnc2c1Cl` yielded an EC50 [3] of 11 µM, a CC50 at 72 h [4] greater than 100 µM and a CC50 at 96 h [5] of 20 µM. It also gave an EC50 [14] greater than 100 µM, a CC50 at 72 h [6] greater than 100 µM and an EC50 (Yellow fever virus) greater than 75 µM. It also gave an EC50 [7] greater than 100 µM, a CC50 [8] of 90 µM and an EC50 (Coxsackievirus B5) of 16 µM. It also gave an EC50 [9] of 22 µM, an EC50 [10] greater than 90 µM and an EC50 [11] greater than 90 µM. For the same molecule, the EC50 [12] was greater than 90 µM and the EC50 (Human alphaherpesvirus 1) was greater than 100 µM.
